From ChEMBL document CHEMBL2086359, “Tormentic acid derivatives: synthesis and apoptotic activity” (Eur J Med Chem, 2012)
Activity calls are given as the source filed them. The calls are words filed in the database; no cut-off is given here.

Experiments:
[1] = Cytotoxicity against human A253 cells after 96 hrs by SRB assay; type: functional, cell-based
Method in brief: (§1)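 Monolayer cultures kept in RPMI 1640 with 10% heat-inactivated FBS and penicillin/streptomycin at 37 °C, 5% CO2. Exponentially growing cells were seeded and treated 24 h later with serial dilutions (0–30 µM) for 96 h, with DMSO or DMF at most 0.5% final. Cells were fixed with 10% TCA at 4 °C and stained with 0.4% SRB for about 30 min. Plates were washed with 1% acetic acid and the dye dissolved in 10 mM Tris base. Absorbance was read at 570 nm and survival taken relative to untreated controls. IC50 was estimated from dose–response curves, averaged from at least 5 independent experiments.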

A2780 = test: Cytotoxicity against human A2780 cells after 96 hrs by SRB assay; type: functional, cell-based; method in brief: as §1
518A2 = test: Induction of apoptosis in human 518A2 cells after 24 to 48 hrs by DNA laddering assay; type: functional, cell-based
Method in brief: (§2)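 About 1×10^6 cells were grown in 25 cm2 flasks to 80% and exposed to compound-loaded medium for 24–48 h, with blank medium as control. Cells were collected from the supernatant (300 g, 4 °C), washed in PBS and lysed. Lysates were digested with RNase for 2 h at 37 °C, then with proteinase K for 12 h at 50 °C. DNA was run on agarose gel electrophoresis ([…], 2 h).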

NIH3T3 = test: Cytotoxicity against mouse NIH/3T3 cells after 96 hrs by SRB assay; type: cell-based; method in brief: as §1
[2] = Cytotoxicity against human WW030272 cells after 96 hrs by SRB assay; type: cell-based; method in brief: as §1
8505C [3] = test: Induction of apoptosis in human 8505C cells assessed as induction of cell death after 24 to 48 hrs by AO/PI exclusion dye assay; type: functional, cell-based
Method in brief: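 About 1×10^6 cells were grown in 25 cm2 flasks to 80% and given compound-loaded medium for 24–48 h, with blank medium as control. Cells were recovered from the supernatant (300 g, 4 °C), washed and resuspended in PBS. They were mixed 1:1 with AO/PI solution and viewed by fluorescence microscopy: green cells were scored as apoptotic, red as necrotic.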

A549 = test: Cytotoxicity against human A549 cells after 96 hrs by SRB assay; type: functional, cell-based; method in brief: as §1
8505C [4] = test: Induction of apoptosis in human 8505C cells after 24 to 48 hrs by DNA laddering assay; type: functional, cell-based; method in brief: as §2
8505C [5] = test: Cytotoxicity against human 8505C cells after 96 hrs by SRB assay; type: functional, cell-based; method in brief: as §1
DLD-1 = test: Cytotoxicity against human DLD1 cells after 96 hrs by SRB assay; type: functional, cell-based; method in brief: as §1
[6] = Cytotoxicity against human 518A2 cells after 96 hrs by SRB assay; type: functional, cell-based; method in brief: as §1
MCF7 = test: Cytotoxicity against human MCF7 cells after 96 hrs by SRB assay; type: functional, cell-based; method in brief: as §1
8505C [7] = test: Induction of apoptosis in human 8505C cells migration of phosphatidylserine from inner to outer cell membrane at 3.5 uM after 6 hrs by Annexin V-FITC/PI based FACS analysis; type: functional

## COC(=O)[C@]12CC[C@@H](C)[C@@](C)(O)[C@H]1C1=CC[C@@H]3[C@@]4(C)C[C@@H](OC(=O)CCl)[C@H](OC(=O)CCl)C(C)(C)[C@@H]4CC[C@@]3(C)[C@]1(C)CC2
[1]
  IC50: 1.6 µmol
A2780
  IC50: 0.8 µmol
518A2
  Activity: Active
NIH3T3
  IC50: 1.1 µmol
[2]
  IC50: 3.4 µmol
8505C [3]
  Activity: Active
A549
  IC50: 1.2 µmol
8505C [4]
  Activity: Active
8505C [5]
  IC50: 1.6 µmol
DLD-1
  IC50: 2.2 µmol
[6]
  IC50: 1.1 µmol
MCF7
  IC50: 1.5 µmol
8505C [7]
  Activity: Active
